Test results taken from ChEMBL document CHEMBL3621187, “Novel Lobophorins Inhibit Oral Cancer Cell Growth and Induce Atf4- and Chop-Dependent Cell Death in Murine Fibroblasts” (ACS Med Chem Lett, 2015).
The source made the active and inactive calls. The calls are words filed in the database; no cut-off is given here.

How the values were obtained:
UMSCC1 [1] = test: Activation of unfolded protein response in human UMSCC1 cells assessed as increase of spliced XBP1 expression at 40 uM after 6 to 12 hrs by qRT-PCR analysis; type: functional, cell-based
In short: (§1)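 UMSCC1 oral squamous carcinoma cells were treated for 6 or 12 h, and UPR marker transcripts were quantified by qRT-PCR.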

MEF [2] = test: Antiproliferative activity against Atf4-deficient mouse MEF after 16 hrs by ATP-based luminescent proliferation assay; type: functional, cell-based
In short: (§2)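 Atf4−/− and Chop−/− murine embryonic fibroblasts, each with wildtype littermate controls, were dosed across a concentration series for 16 h. Proliferation was read by ATP-based luminescence, and wildtype vs null was compared by two-way ANOVA (dose, interaction).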

MEF [3] = test: Antiproliferative activity against Chop-deficient mouse MEF after 16 hrs by ATP-based luminescent proliferation assay; type: functional, cell-based; in short: as §2
UMSCC1 [4] = test: Activation of unfolded protein response in human UMSCC1 cells assessed as increase of CHOP expression at 40 uM after 6 to 12 hrs by qRT-PCR analysis; type: functional, cell-based; in short: as §1
[5] = Activation of unfolded protein response in human UMSC23 cells assessed as increase of CHOP expression at 40 uM after 6 to 12 hrs by qRT-PCR analysis; type: functional, cell-based
UMSCC14A [6] = test: Activation of unfolded protein response in human UMSCC14A cells assessed as increase of CHOP expression at 40 uM after 6 to 12 hrs by qRT-PCR analysis; type: functional, cell-based
UMSCC1 [7] = test: Activation of unfolded protein response in human UMSCC1 cells assessed as increase of GADD34 expression at 40 uM after 6 to 12 hrs by qRT-PCR analysis; type: functional, cell-based; in short: as §1
[8] = Cytotoxicity against human HEK cells at 1.25 to 80 uM after 24 hrs by ATP-based luminescent proliferation assay; type: cell-based
In short: (§3)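 Floor-of-mouth OSCC lines (UMSCC1, UMSCC14A) and nonmalignant primary human epidermal keratinocytes were treated at 1.25–80 μM for 24 and 48 h. Growth was measured by ATP-based luminescent proliferation assay, and OSCC vs keratinocytes was compared by two-way ANOVA.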

UMSCC14A [9] = test: Activation of unfolded protein response in human UMSCC14A cells assessed as increase of spliced XBP1 expression at 40 uM after 6 to 12 hrs by qRT-PCR analysis; type: functional, cell-based
MEF [10] = test: Activation of unfolded protein response in Atf4-deficient mouse MEF assessed as effect on Noxa expression at 40 uM after 6 hrs by qRT-PCR analysis; type: functional, cell-based
In short: (§4)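 Atf4-null murine embryonic fibroblasts and wildtype littermate controls were exposed to 40 μM for 6 h, with 2.5 μg/mL tunicamycin as comparator. cDNA libraries were made from the cells, and Noxa, Puma and Trb3 transcripts were quantified by qRT-PCR.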

MEF [11] = test: Activation of unfolded protein response in Atf4-deficient mouse MEF assessed as effect on Trb3 expression at 40 uM after 6 hrs by qRT-PCR analysis; type: functional, cell-based; in short: as §4
UMSCC1 [12] = test: Cytotoxicity against human UMSCC1 cells at 1.25 to 80 uM up to 48 hrs by ATP-based luminescent proliferation assay; type: functional, cell-based; in short: as §3
[13] = Activation of unfolded protein response in human UMSC23 cells assessed as increase of spliced XBP1 expression at 40 uM after 6 to 12 hrs by qRT-PCR analysis; type: functional, cell-based
MEF [14] = test: Antiproliferative activity against mouse MEF harboring eIF2-alpha (Ser51Ala) mutant after 16 hrs by ATP-based luminescent proliferation assay; type: functional, cell-based
UMSCC1 [15] = test: Activation of unfolded protein response in human UMSCC1 cells assessed as increase of BiP/GRP78 expression at 40 uM after 6 to 12 hrs by qRT-PCR analysis; type: functional, cell-based; in short: as §1
[16] = Activation of unfolded protein response in human UMSC23 cells assessed as increase of BiP/GRP78 expression at 40 uM after 6 to 12 hrs by qRT-PCR analysis; type: functional, cell-based
[17] = Activation of unfolded protein response in human UMSC23 cells assessed as increase of GADD34 expression at 40 uM after 6 to 12 hrs by qRT-PCR analysis; type: functional, cell-based
UMSCC14A [18] = test: Cytotoxicity against human UMSCC14A cells at 1.25 to 80 uM up to 48 hrs by ATP-based luminescent proliferation assay; type: functional, cell-based; in short: as §3
UMSCC14A [19] = test: Activation of unfolded protein response in human UMSCC14A cells assessed as increase of BiP/GRP78 expression at 40 uM after 6 to 12 hrs by qRT-PCR analysis; type: functional, cell-based
[20] = Activation of unfolded protein response in human UMSC23 cells assessed as increase of ATF3 expression at 40 uM after 6 to 12 hrs by qRT-PCR analysis; type: functional, cell-based
UMSCC14A [21] = test: Activation of unfolded protein response in human UMSCC14A cells assessed as increase of ATF3 expression at 40 uM after 6 to 12 hrs by qRT-PCR analysis; type: functional, cell-based
MEF [22] = test: Activation of unfolded protein response in Atf4-deficient mouse MEF assessed as effect on Puma expression at 40 uM after 6 hrs by qRT-PCR analysis; type: functional, cell-based; in short: as §4
UMSCC1 [23] = test: Activation of unfolded protein response in human UMSCC1 cells assessed as increase of ATF3 expression at 40 uM after 6 to 12 hrs by qRT-PCR analysis; type: functional, cell-based; in short: as §1
UMSCC14A [24] = test: Activation of unfolded protein response in human UMSCC14A cells assessed as increase of GADD34 expression at 40 uM after 6 to 12 hrs by qRT-PCR analysis; type: functional, cell-based
[25] = Cytotoxicity against human HEK cells at 1.25 to 80 uM after 48 hrs by ATP-based luminescent proliferation assay; type: cell-based; in short: as §3

SMILES	Activity [8]	Activity (MEF [10])	Activity (MEF [11])	Activity (UMSCC1 [12])	Activity (UMSCC14A [18])	Activity (MEF [22])	Activity [25]	further results
COC(=O)N[C@H]1[C@@H](C)O[C@@H](O[C@H]2C/C=C(\C)[C@@H]3C=C[C@@H]4[C@@H](O[C@H]5C[C@@H](O[C@H]6C[C@@H](O)[C@@H](O)[C@H](C)O6)[C@@H](O)[C@H](C)O5)[C@@H](C)C[C@H](C)[C@H]4[C@]3(C)C(=O)C3=C(O)[C@@]4(C[C@@H](C)C(C)=C[C@H]4/C=C/2C)OC3=O)C[C@]1(C)[N+](=O)[O-]	Non-toxic	inactive	inactive	Active	Active	inactive		Activity (UMSCC1 [1]): Active; Activity (MEF [2]): inactive; Activity (MEF [3]): inactive; Activity (UMSCC1 [4]): Active; Activity [5]: Active; Activity (UMSCC14A [6]): Active; Activity (UMSCC1 [7]): Active; Activity (UMSCC14A [9]): Active; Activity [13]: Active; Activity (MEF [14]): inactive; Activity (UMSCC1 [15]): Active; Activity [16]: Active; Activity [17]: Active; Activity (UMSCC14A [19]): Active; Activity [20]: Active; Activity (UMSCC14A [21]): Active; Activity (UMSCC1 [23]): Active; Activity (UMSCC14A [24]): Active
COC(=O)N[C@H]1[C@@H](C)O[C@@H](O[C@H]2C/C=C(\C)[C@@H]3C=C[C@@H]4[C@@H](O[C@H]5C[C@@H](O[C@H]6C[C@@H](O)[C@@H](O[C@@H]7C[C@@H](O)[C@@H](OC)[C@H](C)O7)[C@H](C)O6)[C@@H](O)[C@H](C)O5)[C@@H](C)C[C@H](C)[C@H]4[C@]3(C)C(=O)C3=C(O)[C@@]4(C[C@@H](C)C(C)=C[C@H]4/C=C/2C)OC3=O)C[C@]1(C)[N+](=O)[O-]	Non-toxic			Active	Active		Toxic	
COC(=O)N[C@H]1[C@@H](C)O[C@@H](O[C@H]2C/C=C(\C)[C@@H]3C=C[C@@H]4[C@@H](O[C@H]5C[C@@H](O[C@H]6C[C@@H](O)[C@@H](O[C@@H]7C[C@@H](O)[C@@H](OC)[C@H](C)O7)[C@H](C)O6)[C@@H](O)[C@H](C)O5)[C@@H](C)C[C@H](C)[C@H]4[C@]3(C)C(=O)C3=C(O)[C@@]4(C[C@@H](C)C(CO)=C[C@H]4/C=C/2C)OC3=O)C[C@]1(C)[N+](=O)[O-]	Non-toxic	inactive	inactive	Active	Active	inactive	Toxic	
COC(=O)N[C@H]1[C@@H](C)O[C@@H](O[C@H]2C/C=C(\C)[C@@H]3C=C[C@@H]4[C@@H](O[C@H]5C[C@@H](O[C@H]6C[C@@H](O)[C@@H](O[C@@H]7C[C@@H](O)[C@@H](OC)[C@H](C)O7)[C@H](C)O6)[C@@H](O)[C@H](C)O5)[C@@H](C)C[C@H](C)[C@H]4[C@]3(C)C(=O)C3=C(O)[C@@]4(C[C@@H](C)C(CO)=C[C@H]4/C=C/2C)OC3=O)C[C@]1(C)O	Non-toxic			Active	Active			
